Myeloid diff 2 = promotes myeloid progenitor differentiation | 1% of 360,000 active | calls only at 10 µM | ER-HoxA9 myeloid progenitors, lysozyme-GFP differentiation, flow cytometry;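 active = normalized GFP-positive differentiation at or above the plate's own cutoff, the solvent-only control mean plus 3 SD; inconclusive = no clear call, values can overlap the other calls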;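 note: cells exposed to compound for four days before flow analysis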
CSN inh = inhibitors of human CSN-mediated cullin deneddylation; Q92905; Purified CSN, SCF-Nedd8-OG deneddylation, fluorescence polarization; inhibition, % at 12.5 µM; 0.38% of 360,000 active; AID 651999;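 active = pattern-corrected inhibition above about 35%, with an unprinted fluorescence ratio check between 0.5 and 1.5, limit read from the data, passing the limit was not always enough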;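 note: 0% = enzyme with substrate and 100% = substrate without enzyme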
Target sequence (Q92905 whole entry, looked up, one chain of several): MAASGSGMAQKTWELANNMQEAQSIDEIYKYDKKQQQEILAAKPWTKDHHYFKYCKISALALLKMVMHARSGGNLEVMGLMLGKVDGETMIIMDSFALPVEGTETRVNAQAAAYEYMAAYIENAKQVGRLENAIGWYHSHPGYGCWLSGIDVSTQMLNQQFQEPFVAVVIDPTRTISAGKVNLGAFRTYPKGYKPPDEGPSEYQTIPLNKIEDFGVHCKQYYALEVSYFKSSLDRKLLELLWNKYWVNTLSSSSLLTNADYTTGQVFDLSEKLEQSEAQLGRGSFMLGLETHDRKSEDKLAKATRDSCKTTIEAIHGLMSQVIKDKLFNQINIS
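Detection – fluorescence polarization · System – HEK293T-derived human Csn5 enzyme · Controls – substrate-only high control, full reaction low control · Timing – 90 min, room temperature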
Granule exo inh = blocks lytic granule exocytosis | inhibition, % at 10 µM | TALL-104 LAMP-1 surface exposure, flow cytometry; cells stimulated with thapsigargin and PMA | 0.66% of 360,000 active;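 active = inhibition above about 55%, limit read from the data; inconclusive = no clear call, values can overlap the other calls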
HNF4A DNA FP = change in binding of human HNF4 alpha to DNA. P41235. HNF4a-FITC DNA binding, fluorescence polarization, 1 h. activity change, % at 10 µM. 0.3% of 360,000 active. AID 1224865; in the data active = activity change above about 30%, passing the limit was not always enough
The depositor's hits bear a star; i = inactive; ? = inconclusive; . = no result given; + = active, no number. Shown are actives, neighbours in structure and some others; about 2.2% of the full set was active somewhere.

SMILES	Myeloid diff 2	CSN inh	Granule exo inh	HNF4A DNA FP
CC(NC(=O)c1ccc([N+](=O)[O-])o1)C12CC3CC(CC(C3)C1)C2 (centres undefined)	+	0	-1	2
NS(=O)(=O)c1ccc(CCNC(=O)COC(=O)C2CCC2)cc1	i	2	-22	-4
CCN(CC)C(=O)c1sc2nc(-c3cccs3)cc(-c3cccs3)c2c1N	+	5	4	6
Cn1cccc1Cc1nnc(SCC(=O)Nc2ccccc2F)n1CCc1ccccc1	+	-2	-3	4
C#Cc1ccc([C@@H]2C=C(C(=O)N3CCOCC3)O[C@H](OCCCCO)C2)cc1	+	1	17	0
CCOc1cccc2sc(N(CCCN(C)C)C(=O)c3ccc(S(=O)(=O)N(C)Cc4ccccc4)cc3)nc12	i	-1	47	-2
CCCNC(=O)Cn1c(=O)/c(=C\c2ccc(-c3cccc([N+](=O)[O-])c3)o2)s/c1=C\C(=O)C(C)(C)C	+	12	2	-54
Cc1ccc(OCC(=O)Nc2ccc(NC(=O)c3ccccc3)c(C)c2)cc1	i	3	2	1
CC1(C)CNc2cc(N)ccc2S1	+	19	2	6
C[C@]12CCC3C(CC[C@H]4CC(O)CC[C@]34C)C1CC/C2=N/NC(=O)c1ccncc1 (some centres undefined)	+	-1	7	0
CC(C)OC(=O)NCCOC(=O)Nc1cccc(Cl)c1	i	4	-6	0
O=C(Nc1ccc(-n2cnnn2)cc1)c1cc(S(=O)(=O)N2CCCC2)ccc1Cl	i	-3	3	5
COc1ccc(NC(=O)Nc2ccccc2SC)cc1	i	4	1	-1
O=C(NCCc1ccccc1)c1ccccc1NC(=O)C1CC=CCC1C(=O)O (centres undefined)	i	-12	-2	3
COc1cccc(OC)c1C(=O)N1CCOCC1	i	1	-4	34*
CCCOc1ccc(C(F)(F)F)cc1NC(=O)CCc1c(C)noc1C	i	-6	0	-1
COc1cc2c(c(OC)c1OC)C(=O)C(=Cc1ccccc1)O2	i	10	3	4
COCCNc1cc(N)c([N+](=O)[O-])cc1[N+](=O)[O-]	i	-2	20	45*
CC(C)C(NC(=O)Cc1ccccc1)C(=O)N1CCN(c2cccc(Cl)c2)CC1 (centres undefined)	i	-6	6	1
Nc1c(C(=O)Nc2nccs2)sc2nc(-c3cccs3)cc(C(F)(F)F)c12	+	64	-2	61
CCOc1cc(C(=O)Nc2cc(C(=O)OC)ccc2C)ccc1OCC(=O)N1CCOCC1	i	-1	-6	6
CCc1nn(CC(=O)NCCc2ccc(OC)cc2OC)c(=O)c2cc3occc3n12	i	-2	-4	1
CCOC(=O)N1CCN(C(=O)c2cc3n(n2)C(C(F)(F)F)CC(c2ccc4c(c2)OCO4)N3)CC1 (centres undefined)	i	-1	0	14
CCOCCn1cnc2sc(C(=O)NCCCN3CCOCC3)c(C)c2c1=O	i	-1	3	-3
CC(=O)c1sc(N/N=C\c2ccc(Br)cc2)nc1C	i	17	-5	38*
SMILES	Myeloid diff 2	CSN inh	Granule exo inh	HNF4A DNA FP
Cc1ccc(C2CC(=O)N3CN(c4ccc(Br)cc4)CSC3=C2C#N)o1 (centres undefined)	i	35*	-3	-11
CCCCN1C(=O)/C(=C/C=C2\SCCN2C)SC1=S	i	71	-2	203
O=S(=O)(NNc1nccc(C(F)(F)F)n1)c1cccc(Cl)c1Cl	i	0	83*	1
Cn1c(=O)c2c(nc(CN3CCc4ccccc4C3)n2Cc2cccc(Cl)c2)n(C)c1=O	+	0	18	-1
COc1cccc(NC(=O)N2CCCC2C(=O)NCc2ccco2)c1 (centres undefined)	i	-6	1	0
Cc1ccccc1NC(=O)Cc1nc(COC(=O)C(NC(=O)c2ccccc2C)C(C)C)cs1 (centres undefined)	i	-1	-1	-1
Cc1ccc(Nc2nc(N)nc(CSc3nnnn3-c3ccccc3)n2)cc1	i	41*	-3	-5
CCOC(=O)C1CCN(Cc2cc(=O)oc3c(C)c(C)ccc23)CC1	+	0	-15	14
COc1ccc(S(=O)(=O)N2CCc3ccccc32)cc1C(=O)N(CC(C)C)C1CCS(=O)(=O)C1 (centres undefined)	i	4	0	-4
Cn1nc(C(=O)NNC(=O)CCc2ccccc2Cl)c2ccccc2c1=O	+	0	2	-1
CCOc1cccc2c1OC1(C)CC2NC(=O)N1c1cccc(C(=O)NCc2ccccn2)c1 (centres undefined)	i	-1	3	-4
OCC(O)C1OC(Oc2ccccc2)C(O)C(O)C1O (centres undefined)	i	0	-3	1
COC(=O)c1c(C)[nH]c(C(=O)OCc2csc(CC(=O)Nc3ccccc3C)n2)c1C	i	-5	-8	3
CCN(CC)S(=O)(=O)c1ccc(Oc2ccc(S(=O)(=O)N(CC)CC)cc2)cc1	i	2	-7	0
O=C(CSc1ccc(Cl)cc1)Nn1cnnc1	+	10	2	2
CC(=O)c1cccc(NC(=O)C(C)OC(=O)c2ccc3ncsc3c2)c1 (centres undefined)	+	2	-1	3
CCO[C@@H]1OC(C(=O)NCc2ccccc2)=C[C@H](C2CCCCC2)[C@H]1CCCO	+	-1	0	-5
CCNC(=O)C1CCCN(Cc2ccc3ccccc3c2Br)CC1 (centres undefined)	i	5	-3	2
Cc1cccc(N/N=C/c2ccc(C)s2)c1	i	3	61*	3
CCN1C[C@@H]2[C@@H]3C(=O)N(C)C(=O)[C@@H]3[C@](CC)(C1=O)N2C(=O)c1ccc(Cl)cc1	i	-6	0	-2
CSCCC(NS(=O)(=O)c1ccc(C)cc1)C(=O)N1CCN(S(=O)(=O)c2ccc(F)cc2)CC1 (centres undefined)	i	3	-4	-2
CCCn1nc(C(=O)Nc2nc(-c3ccccn3)cs2)c2ccccc2c1=O	+	3	0	2
Cc1ccc(-c2nn(-c3ccccc3)cc2C=C2SC(=S)N(CCS(=O)(=O)O)C2=O)cc1	i	47*	-2	-29
COC(=O)CSc1nnc(CNC(=O)c2cc(OC)c(OC)c(OC)c2)n1C	i	-6	-1	28*
Cc1ccc(N2C(=O)C3C4C=CC(CNC(=S)Nc5ccc(Cl)cc5)(O4)C3C2=O)cc1 (centres undefined)	i	0	39	-3
CCOc1ccc(N(CC(=O)Nc2cccc(Br)c2)S(C)(=O)=O)cc1	i	1	3	2
CC(C)c1cc(C(=O)N2CCCC(Nc3ccc(F)cc3)C2)n[nH]1 (centres undefined)	i	6	2	2
COc1cc(/C=C(\NC(C)=O)C(=O)Nc2cccc(O)c2)ccc1OC(C)=O	i	1	-4	37*
O=C(CCN1C(=O)NC2(CCCC2)C1=O)Nc1ccc(-c2nc3ccccc3s2)cc1	+	10	4	26

Screens deposited in PubChem by several laboratories.
